According to publication PMC4857835 (Investigative Ophthalmology & Visual Science, 2016):

What was measured:
[1] = biological target: mouse PKal (plasma kallikrein) (Mus musculus, UniProt P26262); assay: PKal protease activity assay, fluorogenic substrate H-D-Pro-Phe-Arg-AFC; format: biochemical
Outline: (§1)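 Purified mouse or rat plasma kallikrein with fluorogenic H-D-Pro-Phe-Arg-AFC at substrate Km, with test compound present. Liberated fluorescence is monitored over 5 min and the linear rate per min is calculated. IC50 is the inhibitor concentration giving 50% inhibition of uninhibited enzyme activity (100%).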

[2] = biological target: trypsin; assay: Trypsin-like protease enzyme activity assay; format: biochemical, human
Outline: (§2)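 Each human protease (plasmin, thrombin, trypsin, KLK1, factor XIa) is run with a suitable fluorogenic substrate. Km comes from a standard Michaelis-Menten transformation, and assays run at substrate Km. Fluorescence is read over 5 min and the linear rate per min is expressed as % activity. IC50 is 50% inhibition of uninhibited activity, and fold selectivity is relative to the human PKal IC50.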

[3] = test system: VEGF-induced retinal thickening; assay: VEGF-induced retinal thickening in mice; format: in vivo, WT mice (C57Bl/6); conditions: 1.60 mg/kg/d s.c. osmotic pump, VEGF 100 ng/eye
[4] = biological target: factor XIa (Homo sapiens, UniProt P03951); assay: Trypsin-like protease enzyme activity assay; format: biochemical
Outline: as §2

[5] = biological target: KLK1 tissue kallikrein (Homo sapiens, UniProt P06870); assay: Trypsin-like protease enzyme activity assay; format: biochemical
Outline: as §2

[6] = biological target: thrombin (Homo sapiens, UniProt P00734); assay: Trypsin-like protease enzyme activity assay; format: biochemical
Outline: as §2

[7] = biological target: rat PKal (plasma kallikrein) (Rattus norvegicus, UniProt P14272); assay: PKal protease activity assay, fluorogenic substrate H-D-Pro-Phe-Arg-AFC; format: biochemical
Outline: as §1

[8] = In vivo pharmacokinetics following subcutaneous dosing; design: species or system male SD rats; conditions: male, SD, rat, plasma, sc, 10 mg/kg
[9] = biological target: plasmin (Homo sapiens, UniProt P00747); assay: Trypsin-like protease enzyme activity assay; format: biochemical
Outline: as §2

[10] = biological target: human PKal (plasma kallikrein) (Homo sapiens, UniProt P03952); assay: PKal protease activity assay, fluorogenic substrate H-D-Pro-Phe-Arg-AFC; format: biochemical
Outline: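 Purified human plasma kallikrein with fluorogenic H-D-Pro-Phe-Arg-AFC at its Km concentration, plus test compound. Fluorescence is followed over 5 min and the linear rate per min is taken. IC50 is the concentration giving 50% inhibition of uninhibited activity (100%). Fold selectivity is each related protease's IC50 relative to the human PKal IC50.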

[11] = test system: VEGF-induced retinal thickening; assay: VEGF-induced retinal thickening in rats; format: in vivo, Sprague-Dawley rats; conditions: 0.58 mg/kg/d s.c. osmotic pump, VEGF 10 ng/eye, 48 hours, P < 0.001
Outline: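 Male Sprague-Dawley rats (10 weeks) got test compound 0.58 mg/kg/d or vehicle (10% PEG400 in PBS) by s.c. osmotic pump, started 1 day before 5 µL intravitreal VEGF 10 ng/eye or PBS. SD-OCT (2.5×2.5 mm volume centred on the optic nerve head) gave RPE-to-RNFL thickness 800 µm from centre at baseline, 24 and 48 h. Change from baseline was compared with vehicle-treated rats.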

Sequence of human PKal (plasma kallikrein) (P03952 391-638 limits assumed): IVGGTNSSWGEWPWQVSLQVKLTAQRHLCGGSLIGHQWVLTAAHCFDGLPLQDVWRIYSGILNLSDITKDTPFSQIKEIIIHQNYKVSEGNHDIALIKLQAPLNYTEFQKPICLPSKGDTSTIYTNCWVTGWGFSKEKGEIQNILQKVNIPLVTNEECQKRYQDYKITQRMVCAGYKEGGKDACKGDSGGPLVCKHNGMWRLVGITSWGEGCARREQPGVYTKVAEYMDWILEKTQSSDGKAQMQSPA
Sequence of human PKal (plasma kallikrein) (P03952 20-390 partner limits assumed): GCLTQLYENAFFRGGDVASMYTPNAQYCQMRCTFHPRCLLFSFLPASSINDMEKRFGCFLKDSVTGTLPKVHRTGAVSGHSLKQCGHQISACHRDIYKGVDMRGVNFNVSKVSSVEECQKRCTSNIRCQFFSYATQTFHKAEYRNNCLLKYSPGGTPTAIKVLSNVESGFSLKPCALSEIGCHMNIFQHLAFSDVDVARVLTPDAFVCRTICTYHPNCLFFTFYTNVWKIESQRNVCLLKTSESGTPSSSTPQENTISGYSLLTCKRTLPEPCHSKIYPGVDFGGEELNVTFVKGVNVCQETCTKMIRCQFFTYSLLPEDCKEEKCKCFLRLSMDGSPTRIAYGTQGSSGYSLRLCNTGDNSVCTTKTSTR
Sequence of factor XIa (P03951 388-625 limits assumed): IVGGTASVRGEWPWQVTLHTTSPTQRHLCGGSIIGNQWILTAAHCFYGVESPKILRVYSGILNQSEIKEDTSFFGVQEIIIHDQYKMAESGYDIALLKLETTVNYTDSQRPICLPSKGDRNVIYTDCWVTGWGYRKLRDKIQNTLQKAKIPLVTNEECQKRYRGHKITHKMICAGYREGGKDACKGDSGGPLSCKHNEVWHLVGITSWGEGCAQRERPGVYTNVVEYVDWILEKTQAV
Sequence of factor XIa (P03951 19-387 partner limits assumed): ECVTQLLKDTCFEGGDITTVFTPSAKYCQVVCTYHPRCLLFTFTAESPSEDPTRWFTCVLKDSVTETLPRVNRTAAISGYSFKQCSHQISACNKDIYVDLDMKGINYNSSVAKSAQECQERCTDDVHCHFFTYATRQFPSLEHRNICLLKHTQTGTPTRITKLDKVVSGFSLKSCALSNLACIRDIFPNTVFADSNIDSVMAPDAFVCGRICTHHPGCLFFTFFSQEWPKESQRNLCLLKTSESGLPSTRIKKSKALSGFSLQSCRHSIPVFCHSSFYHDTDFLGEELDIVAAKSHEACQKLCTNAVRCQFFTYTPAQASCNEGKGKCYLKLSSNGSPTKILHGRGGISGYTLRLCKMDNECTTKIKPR
Sequence of plasmin (P00747 581-810 limits assumed): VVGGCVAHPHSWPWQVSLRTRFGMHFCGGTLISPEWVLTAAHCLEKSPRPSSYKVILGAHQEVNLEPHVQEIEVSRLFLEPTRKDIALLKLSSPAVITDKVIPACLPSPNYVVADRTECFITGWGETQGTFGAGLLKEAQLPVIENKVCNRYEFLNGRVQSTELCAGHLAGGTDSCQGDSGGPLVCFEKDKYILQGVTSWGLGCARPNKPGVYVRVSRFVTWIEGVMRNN
Sequence of plasmin (P00747 97-580 partner limits assumed): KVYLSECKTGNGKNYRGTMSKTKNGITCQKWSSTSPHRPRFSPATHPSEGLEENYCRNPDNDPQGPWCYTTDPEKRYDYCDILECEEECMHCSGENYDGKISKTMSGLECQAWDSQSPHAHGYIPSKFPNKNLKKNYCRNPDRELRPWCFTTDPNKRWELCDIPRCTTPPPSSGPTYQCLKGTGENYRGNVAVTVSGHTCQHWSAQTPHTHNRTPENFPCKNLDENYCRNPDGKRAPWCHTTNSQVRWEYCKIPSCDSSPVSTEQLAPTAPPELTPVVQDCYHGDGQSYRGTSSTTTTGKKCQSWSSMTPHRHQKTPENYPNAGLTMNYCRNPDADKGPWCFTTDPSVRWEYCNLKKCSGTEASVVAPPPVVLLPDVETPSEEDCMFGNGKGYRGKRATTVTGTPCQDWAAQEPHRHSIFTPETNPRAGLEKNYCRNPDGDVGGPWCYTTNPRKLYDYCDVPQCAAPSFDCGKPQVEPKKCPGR
Sequence of KLK1 tissue kallikrein (P06870 25-262): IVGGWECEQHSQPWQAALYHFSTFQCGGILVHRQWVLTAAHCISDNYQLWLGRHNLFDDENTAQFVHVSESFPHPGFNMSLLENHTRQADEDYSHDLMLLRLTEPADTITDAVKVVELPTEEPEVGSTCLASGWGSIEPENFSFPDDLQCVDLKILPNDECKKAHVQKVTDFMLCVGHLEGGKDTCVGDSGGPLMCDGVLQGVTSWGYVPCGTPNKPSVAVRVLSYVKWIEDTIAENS
Sequence of rat PKal (plasma kallikrein) (P14272 391-638 limits assumed): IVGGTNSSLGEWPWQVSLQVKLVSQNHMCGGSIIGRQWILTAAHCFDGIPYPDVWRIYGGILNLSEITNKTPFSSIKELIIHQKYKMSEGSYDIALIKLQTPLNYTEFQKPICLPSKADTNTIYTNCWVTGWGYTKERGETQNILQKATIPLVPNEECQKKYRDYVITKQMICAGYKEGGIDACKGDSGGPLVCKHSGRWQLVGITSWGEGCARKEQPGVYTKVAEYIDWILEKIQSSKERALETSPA
Sequence of rat PKal (plasma kallikrein) (P14272 20-390 partner limits assumed): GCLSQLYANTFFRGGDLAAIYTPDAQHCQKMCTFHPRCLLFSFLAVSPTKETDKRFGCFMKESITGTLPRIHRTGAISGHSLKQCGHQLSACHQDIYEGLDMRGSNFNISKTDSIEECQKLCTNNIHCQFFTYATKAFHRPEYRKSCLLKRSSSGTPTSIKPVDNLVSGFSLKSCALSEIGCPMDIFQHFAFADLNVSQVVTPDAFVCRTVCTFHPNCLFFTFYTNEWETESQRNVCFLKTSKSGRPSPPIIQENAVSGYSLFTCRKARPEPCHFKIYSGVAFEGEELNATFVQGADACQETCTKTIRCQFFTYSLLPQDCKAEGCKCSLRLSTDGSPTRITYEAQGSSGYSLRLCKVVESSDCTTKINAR
Sequence of mouse PKal (plasma kallikrein) (P26262 391-638 limits assumed): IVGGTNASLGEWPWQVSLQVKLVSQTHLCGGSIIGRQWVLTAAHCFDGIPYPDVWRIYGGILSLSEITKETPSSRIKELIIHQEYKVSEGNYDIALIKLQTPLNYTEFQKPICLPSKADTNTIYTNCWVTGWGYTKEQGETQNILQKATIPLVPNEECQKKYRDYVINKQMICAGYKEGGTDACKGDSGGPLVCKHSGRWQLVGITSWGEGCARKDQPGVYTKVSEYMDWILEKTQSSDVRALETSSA
Sequence of mouse PKal (plasma kallikrein) (P26262 20-390 partner limits assumed): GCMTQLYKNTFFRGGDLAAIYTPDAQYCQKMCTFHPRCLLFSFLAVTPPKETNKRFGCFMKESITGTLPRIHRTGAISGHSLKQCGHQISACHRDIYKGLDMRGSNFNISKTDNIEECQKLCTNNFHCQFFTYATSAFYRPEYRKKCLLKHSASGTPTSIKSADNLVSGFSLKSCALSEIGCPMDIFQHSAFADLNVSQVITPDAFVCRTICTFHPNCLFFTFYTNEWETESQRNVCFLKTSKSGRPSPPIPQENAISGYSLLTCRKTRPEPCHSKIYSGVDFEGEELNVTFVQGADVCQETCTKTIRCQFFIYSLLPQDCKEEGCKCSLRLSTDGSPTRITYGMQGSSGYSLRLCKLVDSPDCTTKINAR

IC50 [1]: 0.00118 ± 0.00025 µM
IC50 ([2]; read-out: Mean IC50 Trypsin, substrate at Km): 38.9 µM
Fold selectivity to human PKal ([2]; trypsin IC50 vs human PKal IC50): 9772
IC50 [4]: > 10 µM
Fold selectivity to human PKal ([4]; factor XIa IC50 vs human PKal IC50): >2513
IC50 [5]: 33.5 µM
Fold selectivity to human PKal ([5]; KLK1 IC50 vs human PKal IC50): 8414
IC50 [6]: 9.1 µM
Fold selectivity to human PKal ([6]; thrombin IC50 vs human PKal IC50): 2291
IC50 [7]: 0.00654 ± 0.00076 µM
Cmax [8]: 974 ng/mL
Tmax [8]: 1.5 h
half-life [8]: 3.55 h
IC50 [9]: 23.1 µM
Fold selectivity to human PKal ([9]; plasmin IC50 vs human PKal IC50): 5821
IC50 [10]: 0.00398 ± 0.00361 µM
Fold selectivity to human PKal ([10]; PKal itself (reference)): 1
selectivity to PKal over closely related trypsin-like serine proteases ([10]; vs KLK1, factor XIIa, factor XIa, thrombin, plasmin, trypsin): > 1000 fold
SMILES: CCOc1ccc(C[C@@H](N)C(=O)N[C@@H](Cc2ccccc2)C(=O)NC2CCN(C(=N)N)CC2)cc1.O=C(O)C(F)(F)F.O=C(O)C(F)(F)F [VA999272, (R)-2-amino-N-[(S)-1-(1-carbamimidoyl-piperidin-4-ylcarbamoyl)-2-phenyl-ethyl]-3-(4-ethoxy-phenyl)-propionamide ditrifluoroacetate]
reduction of VEGF effect on retinal thickness vs vehicle-treated ([3]; 24 hours, P = 0.039): 36%
reduction of VEGF effect on retinal thickness vs vehicle-treated ([3]; 48 hours, P < 0.001): 57%
reduction of VEGF-induced retinal thickening vs vehicle-treated [11]: 53%
